From PubChem BioAssay
The list is not random: actives were taken first. Their share in the collection is about 2.6%.
CFTR F508del cor: CFTR F508del correction in bronchial cells. CFBE cells, YFP halide quenching; stimulated with forskolin plus potentiator P3; % fluorescence drop versus neutral controls. activity (quench increase), % at 7.58 µM. hit rate 0.36% among 350,000;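 active = mean added fluorescence quench of at least 8% versus neutral control, with both replicates also reaching 8%; inconclusive = only one of the mean or replicate conditions met; inactive = mean below 8% and not both replicates reaching 8%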;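 also: cells transiently co-express mutant CFTR-F508del with the halide-sensitive YFP; corrector assay measuring rescue of mutant channel to the surface after 24 h compound exposure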
DENV2 CPE: protects cells from dengue virus 2 cytopathic effect; hit rate 1.7% among 350,000; DENV2-infected cells, cytopathic effect rescue, plate reader; AID 651640; CPE inhibition, % at 9.99 µM; in the data active = CPE inhibition above about 20%, passing the limit was not always enough; inconclusive = no clear call, values can overlap the other calls; tested in BHK-21 cells;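 also: 0% = median of neutral control wells and 100% = median of positive control wells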
INS-1E GSIS act: primary screen for activators of insulin secretion dependent on glucose, INS-1E cells, GLuc reporter luminescence; INS-1E GLuc reporter insulin secretion, 2-3 h; activation, % at 16.6 µM; hit rate 0.61% among 370,000;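 active = lowest replicate activation of at least 40%, so every replicate reaches that level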;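 also: 0% = median of neutral control wells and 100% = median of IBMX positive control wells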
miR-122 sensor: miR-122 inhibition in Huh7 cells. Huh7 miR-122 Renilla luciferase sensor, 48 h; neutral wells = 0, positive control = 100. hit rate 0.3% among 340,000. activation (reporter increase), % at 12.5 µM;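 active = mean replicate activation score at least 90 and every replicate individually at or above 90; inconclusive = only one of the two criteria met; inactive = neither criterion met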;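 also: higher luciferase means less miR-122 activity so hits act as miR-122 inhibitors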
E-sel inducer: induces E-selectin expression in human endothelial cells | HUVEC E-selectin immunofluorescence imaging; normalized: neutral wells 0, TNF-alpha wells 100 | activation, % at 7.58 µM | hit rate 0.37% among 260,000 | AID 686992;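 active = mean E-selectin-positive cell signal at least 10% of the positive control, reached in at least 60% of replicates, without over 20% cell loss; inconclusive = no rule given, readout overlaps actives, possibly toxicity-flagged; inactive = the rest, including those meeting only one limit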
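Test system: HUVEC | Signal: Immunofluorescence imaging | Read-out: Percent E-selectin-positive cells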
ERAP1 HTS inh: inhibitors of human ERAP1 aminopeptidase. Q9NZ08. recombinant ERAP1, Leu-AMC fluorescence, 60 min. inhibition, % at 10.7 µM. hit rate 0.15% among 340,000. AID 652197;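 active = mean replicate inhibition of at least 30%, or all replicates individually reaching that 30% level; inactive = mean below 30% and not every replicate reaching it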;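 also: 0% = neutral control wells and 100% = L-leucinethiol positive control wells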
Target sequence (Q9NZ08 whole entry, looked up): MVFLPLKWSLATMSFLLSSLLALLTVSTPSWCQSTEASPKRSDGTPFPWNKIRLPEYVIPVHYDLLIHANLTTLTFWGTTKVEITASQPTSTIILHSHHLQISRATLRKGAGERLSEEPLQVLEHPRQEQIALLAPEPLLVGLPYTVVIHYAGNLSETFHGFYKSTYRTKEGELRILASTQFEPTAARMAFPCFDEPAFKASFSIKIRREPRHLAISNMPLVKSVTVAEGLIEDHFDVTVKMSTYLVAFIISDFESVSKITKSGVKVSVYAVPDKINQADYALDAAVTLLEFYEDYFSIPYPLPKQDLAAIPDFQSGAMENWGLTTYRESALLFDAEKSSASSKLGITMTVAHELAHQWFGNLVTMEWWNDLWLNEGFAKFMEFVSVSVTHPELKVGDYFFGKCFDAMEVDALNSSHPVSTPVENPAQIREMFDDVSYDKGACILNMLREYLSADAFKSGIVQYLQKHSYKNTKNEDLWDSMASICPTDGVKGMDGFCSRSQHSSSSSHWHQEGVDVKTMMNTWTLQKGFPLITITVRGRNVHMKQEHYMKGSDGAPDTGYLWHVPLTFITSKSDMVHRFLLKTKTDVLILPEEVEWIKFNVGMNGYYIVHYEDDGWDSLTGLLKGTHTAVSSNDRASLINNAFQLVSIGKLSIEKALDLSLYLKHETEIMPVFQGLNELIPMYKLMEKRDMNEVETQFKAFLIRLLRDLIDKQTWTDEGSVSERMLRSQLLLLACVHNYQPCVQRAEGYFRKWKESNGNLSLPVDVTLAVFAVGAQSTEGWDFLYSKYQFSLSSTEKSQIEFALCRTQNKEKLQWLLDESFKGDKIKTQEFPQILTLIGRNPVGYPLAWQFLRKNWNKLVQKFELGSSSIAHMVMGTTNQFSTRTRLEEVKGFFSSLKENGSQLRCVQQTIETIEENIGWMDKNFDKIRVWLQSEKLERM
The depositor's hits bear a star; ? = inconclusive; . = no result shown; ! = not active in a repeat; [ ] = dose if it differs, or a comment.

SMILES | CFTR F508del cor | DENV2 CPE | INS-1E GSIS act | miR-122 sensor | E-sel inducer | ERAP1 HTS inh
COc1cccc(C(=O)Nc2ccc3c(c2)C(=O)N(C)C[C@@H](OC)[C@H](C)CN(CC2CC2)[C@@H](C)CO3)c1 | -1 | -15 | 1 | . | 0 | -2
O=C(Nc1cccc(F)c1)N1[C@@H]2CNC[C@H]1C2c1ccc(-c2cccc(F)c2)cc1 (stereo partly specified) | -6 | 0 | -18 | . | 0 | 0
COc1ccc(CNC(=O)c2cc3c(c(-c4cccc(-c5cccc(C#N)c5)c4)n2)[C@@H](CCO)N([S@](=O)C(C)(C)C)C3)cc1 | 3 | 0 | -37 | . | 1 | 0
C[C@H](CO)N1C[C@H](C)[C@@H](CN(C)S(=O)(=O)c2cn(C)cn2)Oc2ccc(NC(=O)Nc3cccc4ccccc34)cc2CC1=O | -5 | 86* | -7 | -2[16.7 µM] | 0 | 1
Nc1ncc(-c2ccc(F)cc2)nc1N1CCN(CCO)CC1 | -5 | 27* | 2 | -3 | 0 | 2
C[C@@H]1CN([C@H](C)CO)C(=O)Cc2cc(NC(=O)Nc3ccccc3)ccc2O[C@@H]1CN(C)Cc1ccc(Cl)c(Cl)c1 | 0 | 15 | -23 | 1[16.7 µM] | 1 | 3
O=C(CC1CC1)Nc1ccc2c(c1)[C@@H]1C[C@@H](CC(=O)N3CCc4ccccc4C3)O[C@H](CO)[C@@H]1O2 | 2 | -2 | 11 | -5[16.7 µM] | 1 | -2
CCOc1cc(N2CCOCC2)c(OCC)cc1NC(=O)c1cc(S(=O)(=O)N2CCOCC2)ccc1Cl | -1 | 1 | 4 | -8 | . | 2
C[C@H]1O[C@H](O[C@H]2[C@H](O[C@@H]3CC[C@@]4(C)C(CC[C@]5(C)C4CC=C4[C@@H]6CC(C)(C)CC[C@]6(C(=O)O[C@@H]6O[C@H](CO)[C@@H](O)[C@H](O)[C@H]6O)CC[C@]45C)C3(C)C)O[C@H](C(=O)O)[C@@H](O)[C@@H]2O)[C@@H](O)[C@@H](O)[C@@H]1O (stereo partly specified) | 3 | 109* | . | 0 | . | -130
CCc1ccc(-c2nc(CSCC(=O)N3CCN(c4ncccn4)CC3)c(C)o2)cc1 | 5 | 87* | -7 | 2 | 0 | 2
O=C(CN1CCOCC1)N[C@@H]1CC[C@@H](CCNC(=O)Nc2cc(F)ccc2F)O[C@H]1CO | -1 | 8 | -6 | . | 0 | 0
C[C@@H]1CCCCO[C@H](CN(C)C(=O)Nc2ccc(C(F)(F)F)cc2)[C@H](C)CN([C@@H](C)CO)C(=O)c2cc(NC(=O)c3ccncc3)ccc2O1 | 3 | 22* | -5 | -7[16.7 µM] | 0 | 0
C[C@@H]1CCCCO[C@H](CN(C)C(=O)CCC(F)(F)F)[C@H](C)CN([C@@H](C)CO)C(=O)c2cc(NC(=O)Nc3ccc4c(c3)OCO4)ccc2O1 | 0 | 26* | -4 | -3[16.7 µM] | 1 | -2
C[C@@H]1CN([C@H](C)CO)C(=O)c2cccc(NS(=O)(=O)c3ccc(Cl)cc3)c2O[C@H]1CN(C)C(=O)Nc1ccc2c(c1)OCO2 | 1 | -15 | -9 | -7[16.7 µM] | 9 | 1
C[n+]1c(-c2ccccc2)cc2c(=Cc3ccccc3)c3ccccc3n21 | 4 | 1 | 33 | . | 220* | 4
COC(=O)c1sc(NC(=O)C2c3ccccc3Oc3ccccc32)c(C(=O)OC)c1C | . | . | -3 | . | . | .
O=C(O)c1c(C(=O)O)c(-c2ccc(Cl)c(Cl)c2)n2c1CSC2 | 0 | 14 | . | -4 | 58* | -1
CCOc1ccc(NC(=O)COc2ccc(N3CC(C(N)=O)CC3=O)cc2)cc1 (stereo unspecified) | 7 | -2 | -4 | -4 | -2 | 2
O=C1CN(S(=O)(=O)c2ccccc2)C[C@H]2[C@@H](c3ccc(Br)cc3)[C@H](CO)N12 | -2 | -9 | 13 | . | 0 | -1
Cc1noc(C)c1S(=O)(=O)Nc1ccc2c(c1)C(=O)N([C@H](C)CO)C[C@@H](C)[C@@H](CN(C)Cc1ccc(C(=O)O)cc1)OCCCC[C@@H](C)O2 | -2 | 38* | 13 | -3[16.7 µM] | 0 | -6
COC(=O)c1ccccc1-c1ccc(/C=N/NC(=O)c2cc3ccccc3o2)o1 | . | . | -12 | 4 | . | .
COCCN(C(=O)COC(=O)CC(C)c1ccccc1)c1c(N)n(Cc2ccccc2)c(=O)[nH]c1=O (stereo unspecified) | 2 | 31* | 13 | -8 | -2 | -5
COC(=O)[C@]1(CO)N=C(c2ccc(OCCCO)cc2)O[C@@H]1c1ccccc1CN=[N+]=[N-] | -1 | 51* | . | . | . | 0
CCN(C(=O)c1cc2c(=O)n3cccc(C)c3nc2n1CCCOC)C1CCCCC1 | 0 | -3 | -52 | 2 | 4 | 50*
Cc1ccc(C)c(C(=O)Nc2nc3ccccc3[nH]2)c1 | 0 | -2 | 45* | 4 | . | -2
SMILES | CFTR F508del cor | DENV2 CPE | INS-1E GSIS act | miR-122 sensor | E-sel inducer | ERAP1 HTS inh
O=C(COc1ccccc1[N+](=O)[O-])N/N=C/c1ccc(OC(=O)c2ccco2)cc1 | 3 | 10 | 12 | -6 | . | 6
C[C@H]1CN([C@@H](C)CO)C(=O)Cc2cc(NC(=O)Nc3ccc(F)cc3)ccc2O[C@@H]1CN(C)S(=O)(=O)c1cn(C)cn1 | -2 | . | 6 | 2[16.7 µM] | -16 | .
CCN1[C@@H]2Cn3c(ccc(/C=C/c4ccccc4)c3=O)[C@H]1[C@@H](C(=O)NC1Cc3ccccc3C1)[C@@H]2CO | 0 | 32* | -7 | . | 2 | -5
Cc1cc(=O)[nH]c2c1c(C)nn2C1CCCC1 | . | . | 53* | 1 | . | .
Cc1c(NC(=O)NC2CCCCC2)cccc1[N+](=O)[O-] | -6 | -5 | 19 | 157* | . | -1
CNC[C@@H]1Oc2ccc(NC(=O)Cc3ccccc3)cc2C(=O)N([C@H](C)CO)C[C@H]1C | 2 | . | -1 | -5[16.7 µM] | 0 | 2
O=C1/C(=C/c2cccc(F)c2)CSc2sccc21 | . | . | 43* | -3 | . | .
Nc1ncnc(NC2CCS(=O)(=O)C2)c1[N+](=O)[O-] (stereo unspecified) | 3 | 1 | 65* | 8 | . | -1
CN(C)CC(=O)N[C@@H]1CC[C@H](CCn2cc(C3CCCCC3)nn2)O[C@H]1CO | -1 | 9 | -8 | 0[16.7 µM] | 0 | 2
COc1cccc(-c2ccc([C@@H]3[C@@H](CO)N4C(=O)CN(C(=O)C5CC5)C[C@@H]34)cc2)c1 | 5 | 6 | -6 | . | 0 | -1
NC(=S)N=Nc1c(O)cc(O)c2[nH]c(=O)ccc12 | 0 | 4 | 17 | 14 | 0 | 52*
C[C@H](CO)N1C[C@H](C)[C@@H](CN(C)S(C)(=O)=O)Oc2ccc(NC(=O)Cc3ccccc3)cc2CC1=O | -2 | 23* | 3 | 0[16.7 µM] | 3 | 1
